NR2E3 ag-1 – activates human NR2E3 receptor | CHO-S Gal4-NCOR/VP16-NR2E3 two-hybrid, luciferase | 0.35% of 360,000 active | Q9Y5X4 | AID 602229 | inhibition of corepressor binding, % at 3.98 µM;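 active means inhibition above the mean of all tested compounds plus 3 SD, cut at about 70% in these data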;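 further: higher means lower luciferase signal from less NR2E3 corepressor binding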
Target sequence (Q9Y5X4 whole entry, looked up, the tested form may be a part): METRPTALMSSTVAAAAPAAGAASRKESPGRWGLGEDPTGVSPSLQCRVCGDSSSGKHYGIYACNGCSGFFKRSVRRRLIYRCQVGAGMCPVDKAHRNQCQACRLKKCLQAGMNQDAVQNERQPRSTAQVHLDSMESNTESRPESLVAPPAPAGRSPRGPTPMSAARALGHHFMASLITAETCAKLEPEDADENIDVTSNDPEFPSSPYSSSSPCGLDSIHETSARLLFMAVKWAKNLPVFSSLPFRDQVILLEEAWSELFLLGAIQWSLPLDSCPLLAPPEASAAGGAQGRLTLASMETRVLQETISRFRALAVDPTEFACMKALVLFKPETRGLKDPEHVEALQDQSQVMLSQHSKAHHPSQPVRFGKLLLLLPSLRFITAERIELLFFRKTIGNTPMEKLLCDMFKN
697 NFkB inh – lowers PMA/ionomycin-induced NF-kB signal in 697 B cells. 697 B-cell NF-kB luciferase reporter, 16 h. inhibition, % at 4 µM. 0.33% of 330,000 active; in the data active means inhibition above about 35%
Jurkat NFkB inh – lowers PMA/ionomycin-induced NF-kB signal in Jurkat cells | PMA/ionomycin-induced NF-kB luciferase reporter, luminescence | inhibition, % at 4 µM | 0.53% of 330,000 active | AID 435003; in the data active means inhibition above about 50%
GalR3 antag – human GalR3 antagonism; O60755; HEK293 GalR3-CNG cAMP membrane potential fluorescence; galR3 body fused to GalR1 C-terminus; inhibition, % at 3 µM; 0.44% of 360,000 active;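 active means inhibition above the screen-wide average plus 3 SD, cut at about 13% in these data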;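 further: forskolin and galanin both at EC90 stimulate the cells; cAMP rise reported by CNG channel membrane potential dye signal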
Gli-Sufu antag – antagonists of Gli-Sufu signaling; 0.74% of 340,000 active; Sufu-KO-LIGHT fibroblasts, Gli luciferase reporter luminescence; AID 588413; inhibition, % at 5 µM;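 active means inhibition above about 55%, limit read from the data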
NR2E3 ag-2 – activates human photoreceptor nuclear receptor NR2E3; inhibition of corepressor binding, % at 4.78 µM; Q9Y5X4; AID 2300; 0.12% of 320,000 active; GST-NR2E3/biotin-RetCOR TR-FRET, 1536-well;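 active means percent inhibition above the cutoff of mean plus 3 SD of all tested compounds, set per screening campaign, cut at about 20% in these data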
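Material: NR2E3–RetCOR corepressor complex / Amount: 1.35 nM GST-NR2E3 / Medium: Tris pH 7.5 / Compound: single nominal compound dose of 4.8 µM / Incubation: 5 h at 4 °C / Technique: TR-FRET, Eu(K)-anti-GST donor, streptavidin-D2 acceptor, ex 340, em 617/671 nm / Read-out basis: percent loss of FRET ratio relative to control wells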
NR2E3 ag confirm – NR2E3 agonism confirmed in two-hybrid assay; shares compounds with NR2E3 ag-1; CHO-S mammalian two-hybrid NR2E3-NCOR, luciferase luminescence; inhibition, % at 3.98 µM; 51% of 2,300 active;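 active means average inhibition above a cutoff equal to the mean inhibition of all tested compounds plus one SD, cut at about 70% in these data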
GAL4-VP16 luc – reduces GAL4-VP16 reporter signal in NR2E3 counterscreen; shares compounds with NR2E3 ag-1; CHO-S GAL4-VP16 luciferase reporter, luminescence; 29% of 2,300 active; inhibition, % at 3.98 µM;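 active means mean inhibition above a cutoff equal to the average over all tested compounds plus one standard deviation, cut at about 70% in these data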;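 further: luciferase from a UAS reporter driven by GAL4-VP16 transactivation; higher means less reporter light so more repression of VP16 activity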
GalR3 antag conf – GalR3 (human) antagonism, confirmation. shares compounds with GalR3 antag. HEK293 GalR3 CNG cAMP biosensor, membrane potential fluorescence; galR3 fused to GalR1 carboxy tail; challenged with forskolin and galanin at EC90. inhibition, % at 3 µM. 59% of 1,600 active. AID 652245;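 active means inhibition above the primary screen's cutoff, the mean inhibition of all screened compounds plus 3 SD, cut at about 13% in these data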
CNG parental – acts as nonspecific agonist in parental HEK-CNG cells; HEK293-CNG parental cells, cAMP membrane potential fluorescence; normalised: DMSO wells 0%, forskolin wells 100%; shares compounds with GalR3 antag; activation, % at 3 µM; 10% of 1,600 active; in the data active means activation above about 1.3%
A number is an active result. The list is not random: actives were taken first. Their share in the collection is about 1.8%.

For Nc1ccc(OCc2ccccc2)cc1 the results were NR2E3 ag-1 inactive, 697 NFkB inh inactive, Jurkat NFkB inh inactive, GalR3 antag inactive, Gli-Sufu antag inactive and NR2E3 ag-2 inactive.
Screening Cc1cc(C(=O)NC2CCCc3c2cnn3-c2ccc(C(C)(C)C)cc2)nn1C (stereo not drawn) returned NR2E3 ag-1 101.4, 697 NFkB inh inactive, Jurkat NFkB inh inactive, GalR3 antag 97.0, Gli-Sufu antag 57.5, NR2E3 ag-2 inactive, NR2E3 ag confirm 93.7, GAL4-VP16 luc 81.5, GalR3 antag conf 106.2 and CNG parental inactive.
Screening CC(C)(C)OC(=O)NCCCCCc1cn([C@@H](CO)C(=O)NCCCCCCCCCCC(=O)N2CCN(C(=O)OC(C)(C)C)CC2)nn1 returned NR2E3 ag-1 inactive, 697 NFkB inh inactive, Jurkat NFkB inh inactive, GalR3 antag 87.8, Gli-Sufu antag 60.4, NR2E3 ag-2 inactive, NR2E3 ag confirm 83.2, GAL4-VP16 luc 74.2, GalR3 antag conf 101.5 and CNG parental inactive.
CCN(CC)S(=O)(=O)c1ccc(C(=O)Nc2cc(C)cc(C)c2)cc1 was read as NR2E3 ag-1 inactive, 697 NFkB inh inactive, Jurkat NFkB inh inactive, GalR3 antag inactive, Gli-Sufu antag inactive and NR2E3 ag-2 inactive.
For CC(=O)/C(N=Nc1ccc2c(c1)OCCO2)=C(\C)O the results were NR2E3 ag-1 inactive, 697 NFkB inh inactive, Jurkat NFkB inh inactive, GalR3 antag inactive, Gli-Sufu antag inactive, NR2E3 ag-2 inactive, NR2E3 ag confirm inactive and GAL4-VP16 luc inactive.
NC(=O)c1ccc(N2CCN(S(=O)(=O)c3ccccc3)CC2)c([N+](=O)[O-])c1 was read as NR2E3 ag-1 74.3, 697 NFkB inh inactive, Jurkat NFkB inh inactive, GalR3 antag 32.5, Gli-Sufu antag 56.5, NR2E3 ag-2 inactive, NR2E3 ag confirm 87.0, GAL4-VP16 luc inactive, GalR3 antag conf 115.6 and CNG parental inactive.
For CCCCCC[n+]1ccccc1/C=C/c1ccc(N(C)C)cc1 the results were NR2E3 ag-1 87.8, GalR3 antag 15.9, NR2E3 ag confirm 98.2, GAL4-VP16 luc 79.8, GalR3 antag conf 16.1 and CNG parental 40.8.
For O=C(O)c1cc(-c2cccs2)nc2ccc(F)cc12 the results were NR2E3 ag-1 inactive, 697 NFkB inh inactive, Jurkat NFkB inh inactive, GalR3 antag inactive, Gli-Sufu antag inactive and NR2E3 ag-2 inactive.
For O=C(O)c1ccccc1NC(=O)C(c1ccccc1)c1ccccc1 the results were NR2E3 ag-1 inactive, 697 NFkB inh inactive, Jurkat NFkB inh inactive, GalR3 antag inactive, Gli-Sufu antag inactive and NR2E3 ag-2 inactive.
CC(C)(C)OC(=O)NCCc1nnc(SCC(=O)Nc2cccc(Cl)c2)o1 was read as NR2E3 ag-1 inactive, 697 NFkB inh inactive, Jurkat NFkB inh inactive, GalR3 antag inactive, Gli-Sufu antag inactive and NR2E3 ag-2 inactive.
For c1ccc(CCNc2ccnc3cc4ccccc4cc23)cc1 the results were NR2E3 ag-1 92.6, GalR3 antag 18.8, Gli-Sufu antag 83.0, NR2E3 ag confirm 97.5, GAL4-VP16 luc 82.0, GalR3 antag conf inactive and CNG parental 3.3.
Screening Cc1cc(=O)[nH]c(SCC(=O)c2ccc3c(c2)NC(=O)CO3)n1 returned NR2E3 ag-1 inactive, 697 NFkB inh inactive, Jurkat NFkB inh inactive, GalR3 antag 15, Gli-Sufu antag inactive, NR2E3 ag-2 inactive, GalR3 antag conf inactive and CNG parental inactive.
